{"data": "Measured values from different studies", "KDR": "Vascular endothelial growth factor receptor 2 (KDR, Homo sapiens, UniProt P35968)", "PIP5K1A": "Phosphatidylinositol 4-phosphate 5-kinase type-1 alpha (PIP5K1A, Homo sapiens, UniProt Q99755)"}
{"Structure (SMILES)": "COc1ccc(-c2cc(=O)c3c(O)cc(O[C@@H]4O[C@H](CO[C@@H]5O[C@@H](C)[C@H](O)[C@@H](O)[C@H]5O)[C@@H](O)[C@H](O)[C@H]4O)cc3o2)cc1O", "target": "KDR", "assay": "enzyme activity, inhibitor, TR-FRET", "conditions": "40 µM", "quantity": "inhibition", "value": "51.5%"}
{"Structure (SMILES)": "CC(=O)/C=C/C=C(C)/C=C/C1=C(C)CC(O)CC1(C)C (stereo in doubt)", "target": "D14 (Oryza sativa, UniProt Q10QA5)", "assay": "thermal stability, DSF", "conditions": "10 µM", "quantity": "ΔTm", "value": "2.75 °C"}
{"Structure (SMILES)": "CNS(=O)(=O)c1ccc(Nc2ncc(C(F)(F)F)c(N3CCC[C@](C)(O)C3)n2)c(C)c1", "target": "PIP5K1A", "assay": "binding, competition with immobilised ligand", "conditions": "1 µM", "quantity": "remaining binding", "value": "100%"}
{"Structure (SMILES)": "CC(C)c1ccc(Sc2ccc3nnc(C(F)(F)F)n3n2)cc1", "target": "Glutamate NMDA receptor; Grin1/Grin2a (Grin1/Grin2a, Rattus norvegicus, UniProt P35439+Q00959)", "assay": "ion current, two-electrode voltage clamp", "conditions": "30 µM, oocytes", "quantity": "remaining activity", "value": "97%"}
{"Structure (SMILES)": "COc1ccc2oc(-c3ccc4nc(N)oc4c3)c/c(=N\\c3ccccc3NC(=O)CCN)c2c1", "target": "Activin receptor type-1-like (ACVRL1, Homo sapiens, UniProt P37023)", "assay": "binding", "conditions": "1 µM", "quantity": "remaining binding", "value": "106%"}
{"Structure (SMILES)": "CC(=O)ON=C1C=CC(=C(C#N)c2ccccc2)C=C1", "target": "Glycogen synthase kinase-3 beta (GSK3B, Homo sapiens, UniProt P49841)", "assay": "enzyme activity, inhibitor, ADP detection", "conditions": "20 µM", "quantity": "activity vs control", "value": "82%"}
{"Structure (SMILES)": "CC1=C(/C=C/C(C)=C/C=C/C(C)=C/C=C/C=C(C)/C=C/C=C(C)/C=C/C2=C(C)CCCC2(C)C)C(C)(C)CCC1", "target": "KDR", "assay": "enzyme activity, inhibitor, TR-FRET", "conditions": "40 µM", "quantity": "inhibition", "value": "-6.3%"}
{"Structure (SMILES)": "CCN1/C(=C/C(C)=O)Sc2ccc(F)cc21", "target": "Vasopressin V1b receptor (AVPR1B, Homo sapiens, UniProt P47901)", "assay": "ligand displacement, radioligand", "conditions": "10 µM", "quantity": "inhibition", "value": "2.63%"}
{"Structure (SMILES)": "Cc1cc(O)c(-c2ccc([C@@H](C)CN(C)C)cc2)c2c1[nH]c(=O)c1sccc12", "target": "Serine/threonine-protein kinase Nek4 (NEK4, Homo sapiens, UniProt P51957)", "assay": "enzyme activity, inhibitor", "conditions": "0.1 µM", "quantity": "inhibition", "value": "0.965%"}
{"Structure (SMILES)": "Cc1cc(S(=O)(=O)N[C@H]2CC[C@H](CN3CCN(c4ccc(C5CCC(=O)NC5=O)cc4F)CC3)CC2)ccc1Nc1ncc(C(F)(F)F)c(N2CCC[C@](C)(O)C2)n1 (stereo partly drawn)", "target": "PIP5K1A", "assay": "binding, competition with immobilised ligand", "conditions": "1 µM", "quantity": "remaining binding", "value": "70%"}
{"Structure (SMILES)": "C1=C/COCc2cc(ccc2OCCN2CCCC2)Nc2nccc(n2)-c2cccc(c2)COC/1", "target": "1-phosphatidylinositol 3-phosphate 5-kinase (PIKFYVE, Homo sapiens, UniProt Q9Y2I7)", "assay": "cell-free assay", "conditions": "0.1 µM", "quantity": "remaining signal", "value": "17%"}
{"Structure (SMILES)": "CCCCC(=O)Nc1ccc(-c2ccc3ncn(CCC)c(=O)c3c2)cn1", "target": "Interleukin-1 receptor-associated kinase 3 (IRAK3, Homo sapiens, UniProt Q9Y616)", "assay": "binding, competition with immobilised ligand", "conditions": "0.5 µM", "quantity": "remaining binding", "value": "99%"}
